Experimental data taken from article PMC5628144 (Phytotherapy research : PTR, 2017).
Several values for one entry are separate records, joined by “and”; a condition that tells them apart may be missing. Equal values may be shown once. Blank lines part the entries; values can stand above or below the compound they belong to.

Legend:
[1] = system: MDA-MB-231 breast cancer cells; assay: MTT cell proliferation assay, HGF-induced, MDA-MB-231; format: cell-based, human; conditions: 48 h
Procedure, shortened: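 MDA-MB-231 cells were seeded at 1×10⁴/well (6 wells/group) in RPMI-1640 with 10% FBS overnight. They were PBS-washed and treated for 48 h at 37°C in serum-free RPMI with 40 ng/mL HGF and 10 or 40 µM test compound, or DMSO vehicle. MTT 1 mg mL⁻¹ for 4 h, DMSO solubilisation, A570. Cell number came from a standard curve, and % survival was taken relative to DMSO wells.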

c-Met kinase = c-Met kinase (Homo sapiens, UniProt P08581); assay: Cell-free Z'-LYTE kinase assay, c-Met phosphorylation inhibition; format: biochemical; conditions: for % c-Met Inhibition using Cell-Free assay (5 µM dose): single 5 µM dose; for IC50: read-out: c-Met phosphorylation inhibitory IC50, various doses
Sequence of c-Met kinase (P08581 1078-1345 limits assumed): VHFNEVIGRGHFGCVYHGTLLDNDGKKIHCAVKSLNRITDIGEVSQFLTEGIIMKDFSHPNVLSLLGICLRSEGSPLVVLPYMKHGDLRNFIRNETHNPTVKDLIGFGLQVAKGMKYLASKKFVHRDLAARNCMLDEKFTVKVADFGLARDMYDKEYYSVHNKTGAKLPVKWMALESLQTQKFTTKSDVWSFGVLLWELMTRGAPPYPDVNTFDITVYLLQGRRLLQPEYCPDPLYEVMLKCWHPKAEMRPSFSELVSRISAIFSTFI
Procedure, shortened: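 Purified c-Met kinase domain, pre-phosphorylated in vitro, in a Z'-LYTE Tyr6 peptide kit. Reactions held kinase buffer, 200 µM ATP, 4 µM Tyr6 peptide, 2500 ng mL⁻¹ c-Met and test compound, run 1 h at rt. Protease development solution then added for 1 h. Read-out was the 445/520 nm fluorescence ratio. Screen at 5 µM, then various doses, N=3/dose. IC50 from non-linear regression.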

[2] = system: MDA-MB-468 breast cancer cells; assay: MTT cell proliferation assay, HGF-induced, MDA-MB-468; format: cell-based, human; conditions: MDA-MB-468, various doses
Procedure, shortened: (§1)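 MDA-MB-468, MCF-7 or BT-474 cells were seeded at 1×10⁴/well (6 wells/group) in RPMI-1640 with 10% FBS and left overnight at 37°C, 5% CO₂. After a PBS wash they got serum-free RPMI with 40 ng/mL HGF plus test compound at various doses, or DMSO (≤0.1%), for 48 h. MTT (1 mg mL⁻¹) for 4 h, formazan dissolved in DMSO, A570. IC50 by non-linear regression.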

MDA-MB-231 cells = assay: Wound-healing scratch assay; format: cell-based, human; conditions: read-out: IC50, HGF-induced cell migration; WHA, MDA-MB-231, 24 h, 40 ng/mL HGF
Procedure, shortened: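 Scratch wounds were made with a pipette tip in overnight confluent MDA-MB-231 monolayers, then rinsed with PBS and RPMI. Test compound at various doses in serum-free medium with 40 ng/mL HGF, in triplicate, for 24 h. Cells were fixed and Giemsa-stained, and wound width measured at 0 and 24 h. % migration calculated against DMSO-treated wells, with IC50 by non-linear regression. Oleocanthal 10 µM was the positive control.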

[3] = system: MCF-7 breast cancer cells; assay: MTT cell proliferation assay, HGF-induced, MCF-7; format: cell-based, human; conditions: MCF-7, various doses
Procedure, shortened: as §1

[4] = system: BT-474 breast cancer cells; assay: MTT cell proliferation assay, HGF-induced, BT-474; format: cell-based, human; conditions: BT-474, various doses
Procedure, shortened: as §1

Compound: C[C@@H]1O[C@@H](O[C@H]2[C@@H]3C=CO[C@@H](O[C@@H]4O[C@H](CO)[C@@H](O)[C@H](O)[C@H]4O)[C@@H]3[C@@]3(CO)O[C@@H]23)[C@H](O)[C@H](OC(=O)/C=C/c2ccc(O)cc2)[C@H]1OC(=O)/C=C/c1ccc(O)cc1 (relative stereo) [Compound 1, 6-O-α-L-(3″,4″-di-O-trans-p-coumaroyl) rhamnopyranosylcatalpol]
% Survival Inhibition ([1]; 40 µM): 26%
% c-Met Inhibition using Cell-Free assay (5 µM dose) (c-Met kinase): 0%

Compound: C[C@@H]1O[C@@H](OC(=O)/C=C/c2ccc(O)cc2)[C@H](OC(=O)/C=C/c2ccc(O)c(O)c2)[C@H](O)[C@H]1O (relative stereo) [Compound 9, 1-O-trans-p-coumaroyl-2-O-trans-caffeoyl-α-L-rhamnopyranose]
HGF-induced proliferation [2]: dose-dependent suppression
IC50 (MDA-MB-231 cells): 0.98 µM
% Survival Inhibition ([1]; 10 µM): 50% and 51.3%
% Survival Inhibition ([1]; 40 µM): 80% and 79.3%
HGF-induced proliferation [3]: dose-dependent suppression
IC50 (c-Met kinase): 2.5 µM
HGF-induced proliferation [4]: dose-dependent suppression

Compound: C[C@@H]1O[C@@H](OC(=O)/C=C/c2ccc(O)cc2)[C@H](O)[C@H](OC(=O)/C=C/c2ccc(O)c(O)c2)[C@H]1O (relative stereo) [Compound 10, 1-O-trans-p-coumaroyl-3-O-trans-caffeoyl-α-L-rhamnopyranose]
IC50 (MDA-MB-231 cells): 8.1 µM
% Survival Inhibition ([1]; 10 µM): 28% and 28.2%
% Survival Inhibition ([1]; 40 µM): 49% and 49.2%
IC50 (c-Met kinase): 12.7 µM
% c-Met Inhibition using Cell-Free assay (5 µM dose) (c-Met kinase): 38.8%

Compound: COc1ccc(C=CC(=O)OC2C(C)OC(OC3C4C=COC(OC5OC(CO)C(O)C(O)C5O)C4C4(CO)OC34)C(O)C2OC(=O)C=Cc2ccc(OC)cc2)cc1 [Compound 2, 6-O-α-L-(3″,4″-di-O-trans-p-methoxycinnamoyl)-rhamnopyranosylcatalpol]
% Survival Inhibition ([1]; 40 µM): 17%
% c-Met Inhibition using Cell-Free assay (5 µM dose) (c-Met kinase): 0%

Compound: COc1ccc(/C=C/C(=O)O[C@@H]2[C@@H](O)[C@@H](O)[C@H](O[C@H]3[C@@H]4C=CO[C@@H](O[C@@H]5O[C@H](CO)[C@@H](O)[C@H](O)[C@H]5O)[C@@H]4[C@@]4(CO)O[C@@H]34)O[C@H]2C)cc1 [Compound 8, 6-O-α-L-(4”-O-p-methoxycinnamoyl) rhamnopyranosylcatalpol]
IC50 (MDA-MB-231 cells): 13.5 µM
% Survival Inhibition ([1]; 10 µM): 32%
% Survival Inhibition ([1]; 40 µM): 61% and 61.3%
IC50 (c-Met kinase): 6.9 µM
% c-Met Inhibition using Cell-Free assay (5 µM dose) (c-Met kinase): 56.7%

Continued, in another order:

% c-Met Inhibition using Cell-Free assay (5 µM dose) (c-Met kinase): 10.9%
Compound: 6-O-α-L-(3″-O-trans-p-coumaroyl-4″-O-trans-caffeoyl)-rhamnopyrano-sylcatalpol [Compound 3]
% Survival Inhibition ([1]; 10 µM): 27%
% Survival Inhibition ([1]; 40 µM): 30%

% c-Met Inhibition using Cell-Free assay (5 µM dose) (c-Met kinase): 0%
Compound: premnoside B [Compound 6]
% Survival Inhibition ([1]; 10 µM): 10%
% Survival Inhibition ([1]; 40 µM): 13%

% c-Met Inhibition using Cell-Free assay (5 µM dose) (c-Met kinase): 0%
Compound: premnoside C [Compound 7]
% Survival Inhibition ([1]; 10 µM): 13%
% Survival Inhibition ([1]; 40 µM): 18%

% c-Met Inhibition using Cell-Free assay (5 µM dose) (c-Met kinase): 0%
Compound: premnoside E [Compound 4]
% Survival Inhibition ([1]; 40 µM): 7%

% c-Met Inhibition using Cell-Free assay (5 µM dose) (c-Met kinase): 0%
Compound: premnoside G [Compound 5]
% Survival Inhibition ([1]; 40 µM): 20%
